Here are results for 96 compounds from ChEMBL document CHEMBL4513216, “Probing the Open Global Health Chemical Diversity Library for Multistage-Active Starting Points for Next-Generation Antimalarials” (ACS Infect Dis, 2020).

The structures appear in SMILES notation.

A short description of this series: Toxicity liver stage against HepG2, at 10uM. Format: cell-based. The note with it: human, HepG2-A16-CD81EGFP cells; read-out: INHIBITION
Details: test concentration 10 uM, cell line HepG2-A16-CD81EGFP. In outline:
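Uninfected HepG2-A16-CD81EGFP cells, 3 × 10^3 per well, 1536-well, plated on prespotted compound at 10 μM final, parasite-free screening media added to match infected plates; puromycin 10 μM positive, DMSO 0.5% negative; run in parallel with 48 h PbLuc assay at 37 °C, 5% CO2; viability by CellTiter-Glo luminescence, normalized to controls.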
As for `CCC(CC)C(=O)NCc1c(C)nn(C)c1N1CCCN(C)CC1`, the cytotoxicity at 10 µM turned out to be 0.295%.
As for `O=C(O)[C@@H]1CN(Cc2ccc3nsnc3c2)C[C@H]1c1ccncc1`, the cytotoxicity at 10 µM worked out at 5.4%.
As to `CCC1CN(C(=O)COc2ccc(C)nc2)CCO1` (stereo unspecified), the cytotoxicity at 10 µM is -3.7%.
As for `CCC1=N[C@@]2(CC[C@@H]3CN(S(=O)(=O)CC(C)C)C[C@@H]32)C(=O)N1CC1CC1`, the cytotoxicity at 10 µM was determined as 0.457%.
In the case of `O=C(CCc1cccnc1)N1CCCC(n2cncn2)C1` (stereo unspecified) it was -10.9%; in that of `CC(C)c1n[nH]c(C2CN(C(=O)c3cnccn3)CCO2)n1` (stereo unspecified), 2.16%; in that of `CC(C)(C)NC(=O)C1CSCN1C(=O)CCc1ccco1` (stereo unspecified), -6.77%.
In the case of `COC(C(=O)N1CCCN(Cc2cscn2)CC1)c1ccccc1` (stereo unspecified), the cytotoxicity at 10 µM is -8.34%.
For the compound `CCn1nc(C)c2nnn(CC(=O)Nc3cccc(Cl)c3)c(=O)c21`, the cytotoxicity at 10 µM came to 4.47%.
As to `CN1CCOC(c2cncc(CCC(=O)N(C)C)n2)C1` (stereo unspecified), the cytotoxicity at 10 µM is 0.55%.
`O=C(Cn1cccc(S(=O)(=O)N2CCCC2)c1=O)c1ccccc1Cl`: the cytotoxicity at 10 µM is 1.08%.
`Cc1nc(CCC(=O)NC2CCC2)cc(C2CCCNC2)n1` (stereo unspecified): the cytotoxicity at 10 µM stood at 1.09%.
Take `Cc1nc2c(c(NCC(c3cccnc3)N3CCOCC3)n1)CCNC2` (stereo unspecified): the cytotoxicity at 10 µM was -11.1%.
In the case of `CNc1cncc(C2CCCN2C(=O)c2ccc3nc(C)[nH]c3c2)n1` (stereo unspecified), the cytotoxicity at 10 µM was -8.94%.
Consider `Cc1noc(C)c1CNCc1c(C(C)C)nn(C)c1N1CCOCC1`, for which the cytotoxicity at 10 µM stood at 4.8%.
Regarding `C=C(C)COc1ccccc1C(=O)NCc1nc(C)cc(=O)[nH]1`, the cytotoxicity at 10 µM is -3.7%.
For the compound `C[C@@H]1CN(CCC(=O)N(C)Cc2ccccc2)C[C@@]1(O)C1CCC1`, the cytotoxicity at 10 µM is -6.95%.
With `CCCN1CCC(NC(=O)c2ccc(F)cc2I)CC1`, the cytotoxicity at 10 µM is -11.8%.
With `CC(C)(C)c1n[nH]c(C2CN(C(=O)C3=COCCC3)CCO2)n1` (stereo unspecified), the cytotoxicity at 10 µM was -5.74%.
As to `CN(C)C(=O)CCC[S+]([O-])Cc1ccc(Cl)c(Cl)c1` (stereo unspecified), the cytotoxicity at 10 µM was 12.4%.
As for `O=C(NCCc1c[nH]c2ccccc12)C1(n2cnnn2)CCCCC1`, the figure is -0.321%; as for `Cc1ccc(NC(=O)CCC2CC2)cc1N1CCOC1=O`, 3.86%; as for `O=C(CCNC(=O)C1=Cc2ccccc2OC1)Nc1cccnc1`, -0.956%.
On to `c1ccc(-c2noc(CNC3CCc4ncnn4C3)n2)nc1` (stereo unspecified), for which the cytotoxicity at 10 µM is -11.7%.
`CC(c1ccccc1Cl)N1CCN(C(=O)c2ccc(=O)[nH]c2)CC1` (stereo unspecified): the cytotoxicity at 10 µM was -7.85%.
As to `CC(C)COc1cncc(N2CCCN(CC(F)(F)F)CC2)n1`, the cytotoxicity at 10 µM came out at 4.29%.
Take `COc1cc(CN2CCCC[C@]3(C)NC(=O)CC[C@H]23)ccc1F`: the cytotoxicity at 10 µM was -2.32%.
Regarding `CC(=O)N1CCN([C@@H]2CN(C(=O)c3ccccc3)C[C@H]2O)CC1`, the cytotoxicity at 10 µM is -4.8%.
As for `CN(Cc1ccncn1)C(=O)CCC(=O)NC1CCCC1`, the figure is -1.01%; as for `CCCn1nc2c(cc1=O)CN(c1ncnc3ccsc13)CC2`, 49.5%; as for `Cc1ncc(S(C)(=O)=O)c(N2Cc3ccccc3C2)n1`, -18.3%.
As to `Cc1cc2cc(CNC3CCN(CC(=O)N(C)C)CC3)oc2cc1C`, the cytotoxicity at 10 µM was -5.95%.
As for `CNc1ncc(C(=O)N2CCCC(Cc3ccccc3OC)C2)s1` (stereo unspecified), the figure is -0.094%; as for `Cn1nc(C2CCNCC2)c2c(C(=O)NC3CC3)cc(C3CC3)nc21`, 16.2%; as for `CCc1cc(=O)[nH]c(-c2ccc(NCCc3ccc(O)cc3)nc2)n1`, 61.1%.
Consider `CCc1cc(=O)n(CCNC(=O)Nc2ccc(OC(F)(F)F)cc2)cn1`, for which the cytotoxicity at 10 µM was -0.898%.
Turning to `Nc1cc(O)nc(CCNC(=O)CC[C@@H]2CCCN3CCCC[C@H]23)n1`, the cytotoxicity at 10 µM was -1.89%.
For the compound `COCCN(C)C[C@H]1C[C@H](CO)CN(C(=O)c2ccc(=O)n(C)c2)C1`, the cytotoxicity at 10 µM was -1.06%.
With `O=C1NC2(CCN(Cc3nccs3)CC2)CC1c1ccncc1` (stereo unspecified), the cytotoxicity at 10 µM is -1.31%.
Regarding `CC(=O)c1ccc(NC(=O)NCc2cccc(N(C)C)n2)cc1C`, the cytotoxicity at 10 µM worked out at 6.45%.
As for `COc1cc(C(=O)N2CCCC2CC(=O)c2cnn(C)c2)ccc1F` (stereo unspecified), the cytotoxicity at 10 µM was -4.62%.
As for `O=C(NCc1ccc(F)cc1)NCC1(N2CCOCC2)CCSC1` (stereo unspecified), the cytotoxicity at 10 µM is 1.84%.
In the case of `CC(C)Cc1cc(C(=O)NC(C)(CO)CO)n(C)n1`, the cytotoxicity at 10 µM worked out at 6.57%.
On to `O=C(c1cc[nH]n1)N1CCC2(CC1)CC(Oc1cccnc1)CO2` (stereo unspecified), for which the cytotoxicity at 10 µM worked out at 6.7%.
For the compound `Cc1cnc(N2CCC3(CC2)CCN(c2cncnc2)C3=O)nc1`, the cytotoxicity at 10 µM is -13%.
With `CCc1ccc(C2CC(=O)Nc3cc(NS(C)(=O)=O)ccc32)o1` (stereo unspecified), the cytotoxicity at 10 µM was 86%.
Regarding `Cc1ccc(-c2cn3c(n2)CO[C@@H](CNCc2nccn2C)C3)cc1`, the cytotoxicity at 10 µM is -10.6%.
Consider `CC(C)c1nn(C)c(N(C)C)c1CNC1CCC(O)CC1` (stereo unspecified), for which the cytotoxicity at 10 µM was 1.63%.
On to `CCc1nnc2n1CC(CNc1cnc3ccccc3n1)CC2` (stereo unspecified), for which the cytotoxicity at 10 µM was -37.4%.
Consider `NC(=O)c1cc(CC2CCCN(Cc3cnccn3)CC2)ncn1` (stereo unspecified), for which the cytotoxicity at 10 µM is -3.97%.
In the case of `CN(C)c1ccc(NC(=O)N2CCCCCC2c2ccncc2)cn1` (stereo unspecified) it was 0.462%.
With `COCCn1c2c(ccc1=O)CCN(C(=O)C1CC=CC1)CC2`, the cytotoxicity at 10 µM is 4.77%.
For the compound `Cc1cc(CN(C)C(=O)CNS(=O)(=O)c2cccs2)no1`, the cytotoxicity at 10 µM was -33.4%.
In the case of `Cn1cnc(S(=O)(=O)N2C[C@H]3CC[C@@H](C2)N(Cc2ccccn2)C3)c1`, the cytotoxicity at 10 µM was determined as 7.27%.
As for `Cc1noc(C)c1CN1CCC2(CC1)CCN(C(=O)c1cscn1)C2`, the cytotoxicity at 10 µM is 1.21%.
As for `O=C(c1ccco1)N(CC(F)(F)F)C1CCOCC1`, the figure is -12.3%; as for `COc1ccc(NC(=O)CCC(C)C)c(N2CCN(C(C)=O)CC2)n1`, 8.43%.
In the case of `COc1ccc(C(O)CNC(=O)Nc2cc(C)nn2C)cc1` (stereo unspecified), the cytotoxicity at 10 µM amounted to 2.33%.
As to `O=C(CCC1CCCC1)N1CCC(c2cc3ncccc3c(O)n2)CC1`, the cytotoxicity at 10 µM was -4.82%.
As to `CC(C)NC(=O)c1nnn(-c2ccc(F)cc2)c1C1CC1`, the cytotoxicity at 10 µM stood at 12.1%.
`Cn1ncc(NCc2cccc(F)c2)c(Cl)c1=O`: the cytotoxicity at 10 µM is -7.72%.
On to `O=C(CCCn1cccn1)N1C[C@@H](O)[C@H](Oc2cccc(F)c2)C1`, for which the cytotoxicity at 10 µM worked out at 5.75%.
Regarding `CO[C@H]1COCCN(C(=O)c2ccc(C(F)(F)F)cc2)C1`, the cytotoxicity at 10 µM is 4.94%.
On to `CC(C(=O)N1CCCC1)S(=O)(=O)Cc1nc(C(C)(C)C)no1` (stereo unspecified), for which the cytotoxicity at 10 µM turned out to be 8.18%.
As for `Cc1nc(NCc2coc(-c3ccccc3)n2)cc(C2CCNCC2)n1`, the cytotoxicity at 10 µM was found to be 7.94%.
Consider `CCc1noc(C(C)N2CCC(O)CC2)n1` (stereo unspecified), for which the cytotoxicity at 10 µM came to 0.26%.
In the case of `CN1CCC(N(C)C(=O)c2cnn(-c3cc(F)ccc3F)c2N)CC1`, the cytotoxicity at 10 µM was -8.47%.
As for `COc1c(CNCc2ccccc2CN2CCOCC2)c(C)nn1C`, the figure is -0.686%; as for `COc1ccc(CCn2ccnc2-c2cc3n(n2)CCCNC3)cc1`, 8.07%.
For the compound `Cc1ccc(C(C)(O)CNC(=O)c2scnc2C)o1` (stereo unspecified), the cytotoxicity at 10 µM is -1.42%.
As for `CN(C)c1ncc(CNC2CC(=O)N(CCc3cccc(Cl)c3)C2)s1` (stereo unspecified), the figure is -132%; as for `Cc1cc(NCCS(C)(=O)=O)nc2ccccc12`, 0.748%.
`CC(C)NC(=O)[C@H]1C[C@H]2CN(C(=O)NCCc3ccccc3)C[C@@H]1O2`: the cytotoxicity at 10 µM was found to be 1.25%.
Take `Cc1ccc(F)cc1NC(=O)NCC(C)N1CCOCC1` (stereo unspecified): the cytotoxicity at 10 µM is 2.6%.
As for `C=C(C)COc1ccccc1CNC(CC)c1ccnn1C` (stereo unspecified), the cytotoxicity at 10 µM was -4.7%.
On to `Cc1cc(CN2CCN(C(C)c3nc(C(C)C)no3)CC2)no1` (stereo unspecified), for which the cytotoxicity at 10 µM is 3.29%.
With `O=C(c1cccs1)N1CCc2c(nc(N3CCCC3)[nH]c2=O)C1`, the cytotoxicity at 10 µM is -16.3%.
With `c1nc(N2CCCC(Cn3cncn3)C2)c2ccsc2n1` (stereo unspecified), the cytotoxicity at 10 µM was determined as 5.68%.
As for `CCc1csc(C2CCCN(C(=O)c3ccncc3)C2)n1` (stereo unspecified), the cytotoxicity at 10 µM was found to be 5.9%.
In the case of `COCCN1CCN(C(=O)C[C@@H]2C[C@@H](C(C)C)[C@H](CO)C=C2C)CC1` it was 4.82%; in that of `Cc1noc(C)c1CN1CCN(Cc2nc(C3CC3)no2)CC1`, 31.4%.
For the compound `CC(C)(C)c1ncc2c(n1)CN(C(=O)c1ccncc1)C2`, the cytotoxicity at 10 µM was -12.5%.
For the compound `CN(Cc1cc2n(n1)CCCNC2)Cc1ccno1`, the cytotoxicity at 10 µM came out at 2.57%.
As to `CNC(=O)CCc1cc(C)nc(C2CCN(c3cnccn3)CC2)c1`, the cytotoxicity at 10 µM came to 1.31%.
As for `CCn1ncc(CN2CCN(C(=O)Cn3cc(Br)c(C)n3)CC2)c1C`, the figure is 0.301%; as for `O=C(CN1CCCC1Cn1cccn1)NCCOc1cccc(F)c1` (stereo unspecified), -3.54%; as for `COC(=O)C1=NN2C(=NS(=O)(=O)c3ccccc32)N1`, -8.57%.
On to `c1ccc(C2=NOC3(CCN(Cc4c[nH]c5ccccc45)CC3)C2)cc1`, for which the cytotoxicity at 10 µM amounted to 3.93%.
Consider `Cc1nnn2c1COC(CNCc1ccccn1)C2` (stereo unspecified), for which the cytotoxicity at 10 µM turned out to be 0.903%.
As to `Cn1ncc2c1NC(=O)CC2c1cccs1` (stereo unspecified), the cytotoxicity at 10 µM is -0.585%.
Regarding `Cc1ccccc1CNc1ccccc1OCC(=O)N1CCOCC1`, the cytotoxicity at 10 µM is -2.38%.
In the case of `CN(Cc1ccco1)C(=O)c1ccc(=O)n(C)c1`, the cytotoxicity at 10 µM is -47.5%.
In the case of `Cc1nnc(N2CCC(CS(N)(=O)=O)CC2)c(C#N)c1C` it was 2.12%; in that of `CN(C)C(CNCc1nc(-c2ccsc2)no1)c1ccsc1` (stereo unspecified), -1.63%.
For the compound `CCOc1ccc2[nH]c(=O)c(CN3CCCCC3C)cc2c1` (stereo unspecified), the cytotoxicity at 10 µM was -0.895%.
For the compound `CCn1ccnc1C1CCN(C(=O)Nc2ccc(OC)cc2)CC1`, the cytotoxicity at 10 µM was -1.77%.
